Arbovirus inh = antivirals against arbovirus infection, primary screen, cell-based, full library, 10K replicate subset | inhibition, % at 10 µM | 200,000 compounds, 0.37% hits | arbovirus infection cell-based antiviral screen | AID 1251, 2008; in the data active means inhibition above about 30%
Biofilm kill mix = clotrimazole potentiators killing C. albicans biofilm, primary screen, 4-compound mixtures; inhibition, % at 7.6 µM; 120,000 compounds, 0.02% hits; AID 1242, 2008; C. albicans biofilm persisters + clotrimazole, fluorescence viability; primary screen in compound mixtures of four per well;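 further: compounds exposed to preformed 24 h biofilms for 48 h; 0% = untreated biofilm control and 100% = clotrimazole plus chlorhexidine kill blank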
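Probe or stimulus – Clotrimazole 50 µg/mL co-treatment · System – C. albicans biofilms · Schedule – 24 h biofilm formation, then 48 h compound exposure, 37 °C · Evaluation – percent inhibition of biofilm viability · Technique – 2-h Alamar Blue fluorescence, 535/590 nm excitation/emission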
RAM network inh = inhibitors of the yeast RAM network, primary screen, dse1pr::URA3 reporter, 5-FOA selection; S. cerevisiae dse1pr::URA3 reporter, 5-FOA growth OD615, 2 d; analog-sensitive cbk1-as2 kinase mutant strain; inhibition, % at 50 µM; 190,000 compounds, 1.8% hits;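 active means inhibition above a set limit, 3 SD over mean compound inhibition, cut at about 8.4% in these data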;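 further: 0% = DMSO-only wells with no growth and 100% = 10 µM 1-NA-PP1 full growth; inhibition rescues growth on 5-FOA so higher OD means more RAM inhibition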
WT yeast gro inh = growth inhibition of WT strain, primary screen, mitochondrial fusion inhibitor project, WT and mutant strains, chemical genetic; 190,000 compounds, 2.1% hits; mitochondrial fusion phenotypic screen; inhibition, % at 10 µM; AID 1362, 2008; in the data active means inhibition above about 58%; tested in S. cerevisiae
p47phox inh = p47phox/p22phox peptide binding inhibitors, primary screen, biochemical, uHTS, NADPH oxidase regulatory subunit; AID 1274, 2008; 220,000 compounds, 0.53% hits; inhibition, % at 24.7 µM; fluorescence polarization, 2 h;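 active means inhibition above about 30%, limit read from the data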;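 further: 0% = p47phox with labelled peptide and 100% = labelled peptide alone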
Hck-Nef inh = inhibitors of Nef-activated human Hck kinase, primary screen, biochemical, Z-Lyte FRET, 384-well, Hck-YEEI; AID 463187, 2010; Recombinant Hck-YEEI plus Nef, Z-Lyte FRET kinase assay; inhibition, % at 20 µM; 220,000 compounds, 0.68% hits;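 active means Hck-Nef kinase inhibition above about 50%, limit read from the data; inactive means inhibition below that limit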;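 further: 0% = DMSO with Hck plus Nef and 100% = Hck alone without Nef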
An asterisk follows results filed as active. Hits are enriched below; roughly 4.6% of the tested compounds scored in any of these assays.

Screening Cc1ccccc1-c1ccc(=O)n(CC(=O)Nc2ccc(S(=O)(=O)N(C)C)cc2)n1 returned Arbovirus inh 17, Biofilm kill mix 8, RAM network inh 8.9*, WT yeast gro inh 2, p47phox inh -10 and Hck-Nef inh 19.
Screening CCOC(=O)N1CCN(C(=O)C(CC(C)C)NC(=O)C2CCCCC2)CC1 (stereo not given) returned Arbovirus inh 4, RAM network inh 0, WT yeast gro inh 7, p47phox inh -12 and Hck-Nef inh -11.
CC12CCC(C(=O)O)(c3nc4cc([N+](=O)[O-])ccc4nc31)C2(C)C (stereo not given) was read as Biofilm kill mix 21, p47phox inh -1 and Hck-Nef inh 34.
Screening CCc1ccc(/C=C2\Oc3cc(OS(C)(=O)=O)ccc3C2=O)cc1 returned Arbovirus inh -29, Biofilm kill mix 18, RAM network inh 8.5*, WT yeast gro inh 5, p47phox inh -4 and Hck-Nef inh 1.
Cc1ccc(-c2csc(NC(=O)C3=NN(c4ccccc4)C(=O)CC3)n2)cc1 was read as Arbovirus inh 67*, Biofilm kill mix 20, RAM network inh 4, WT yeast gro inh 22, p47phox inh -40 and Hck-Nef inh 0.
For Cc1c(/C=C2\SC(=Nc3cccc(C(=O)O)c3)NC2=O)c2ccccc2n1C the results were Biofilm kill mix 2, p47phox inh -109 and Hck-Nef inh -10.
Screening O=C(O)c1ccccc1C(=O)NNc1ccc(Cl)cc1 returned Arbovirus inh -30, RAM network inh 0, WT yeast gro inh 72*, p47phox inh -2 and Hck-Nef inh -1.
For O=C(N/N=C\c1ccc[nH]1)C1COc2ccccc2O1 (stereo not given) the results were Biofilm kill mix 18, p47phox inh -10 and Hck-Nef inh 29.
`O=C(CSc1ccccn1)Nc1nc2ccc(Br)cc2s1` gave Arbovirus inh -1, RAM network inh 1, p47phox inh -7 and Hck-Nef inh 0.
`Cc1ccc(C2(C)CC(C)(C)N(C(=O)CSc3nnc(C)s3)c3ccccc32)cc1` (stereo not given) gave Arbovirus inh -23, Biofilm kill mix 15, RAM network inh 7, WT yeast gro inh 59*, p47phox inh 4 and Hck-Nef inh 0.
Screening COc1ccc(OC)c(NC(=S)NCCSc2ccc(C)cc2)c1 returned Arbovirus inh 17, Biofilm kill mix 24, RAM network inh 3, WT yeast gro inh 67*, p47phox inh -21 and Hck-Nef inh 1.
`CNc1ccc(/C=C/C(=O)c2ccc3c(c2)OCCO3)cc1[N+](=O)[O-]` gave Arbovirus inh 9, Biofilm kill mix 18, RAM network inh 9.0*, WT yeast gro inh 16, p47phox inh -27 and Hck-Nef inh 5.
`O=C(Cc1ccc(-n2c(=O)[nH]c3ccsc3c2=O)cc1)N1CCN(c2ccc(Cl)cc2)CC1` gave Arbovirus inh 10, Biofilm kill mix 16, RAM network inh 8.4*, WT yeast gro inh 0, p47phox inh -5 and Hck-Nef inh -2.
For CC(C)(C)n1nnnc1C(c1ccc(Cl)cc1)N(Cc1cccnc1)Cc1ccco1 (stereo not given) the results were Arbovirus inh -19, Biofilm kill mix 6, RAM network inh 2, WT yeast gro inh 68*, p47phox inh -25 and Hck-Nef inh 10.
`CSC1=N/C(=C/c2cccnc2)C(=O)N1Cc1ccccc1` gave Biofilm kill mix 11, p47phox inh -12 and Hck-Nef inh 26.
For COc1cccc2cc(C(=O)Nc3ccc(S(=O)(=O)NCC4CCCO4)cc3)c(=O)oc12 (stereo not given) the results were Biofilm kill mix 10, p47phox inh 7 and Hck-Nef inh 40.
